From ChEMBL document CHEMBL6177922, “Antibacterial activity of the structurally novel C-2 amine-substituted analogues based on quinoxaline” (RSC Med Chem, 2025)
Values after ≈ are worked out from the molar mass of the structure shown. Active and inactive are the calls of the source. The calls are words filed in the database; no cut-off is given here.

What was measured:
Staphylococcus aureus [1] = assay: Antibacterial activity against methicillin-resistant Staphylococcus aureus USA300 assessed as reduction in bacterial growth by broth microdilution method; type: functional
How it was run: (§1)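 Twofold serial dilution (microdilution) MIC in lysogeny broth (LB) medium against drug-resistant strains: MRSA USA300, vancomycin-resistant Enterococci, Klebsiella pneumoniae.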

Enterococcus = assay: Antibacterial activity against vancomycin-resistant Enterococcus assessed as reduction in bacterial growth by broth microdilution method; type: functional; how it was run: as §1
Staphylococcus aureus [2] = assay: Antibacterial activity against methicillin-resistant Staphylococcus aureus measured for 15 days; type: functional, organism-based; conditions: time 15.0 day
How it was run: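 Resistance development: MRSA serially subcultured in fresh medium starting from the initial MIC. MIC reassessed every 24 h over 24 days, alongside a reference antibiotic given in twofold dilutions.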

Staphylococcus aureus [3] = assay: Bactericidal activity against methicillin-resistant Staphylococcus aureus at 2 times MIC incubated for 24 hrs by time kill assay; type: functional, organism-based
How it was run: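 Time-kill: MRSA grown 24 h at 37 °C, adjusted to ~2 × 10^6 CFU mL-1, exposed at 2× or 3× MIC with shaking at 37 °C. Aliquots taken at 0.5–13 h, serially diluted 10-fold in PBS, plated on Mueller–Hinton agar, counted after 24 h at 37 °C. Duplicate.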

Escherichia coli [4] = assay: Bactericidal activity against Escherichia coli at 2 to 3 times MIC incubated for 24 hrs by time kill assay; type: functional, organism-based
Escherichia coli [5] = assay: Bactericidal activity against Escherichia coli assessed as inhibition of bacterial growth at 3 times MIC incubated for 24 hrs by time kill assay; type: functional, organism-based
How it was run: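 Time-kill assay: E. coli was precultured for […] at 37 °C and adjusted to about 2 × 10^6 CFU mL−1. It was exposed to 3× MIC at 37 °C with shaking. Samples were taken at 0.5–13 h, serially 10-fold diluted in PBS and plated on Mueller–Hinton agar, and colonies were counted after 24 h at 37 °C. Run in duplicate.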

MCF7 = assay: Cytotoxicity against human MCF7 cells assessed as inhibition of cell growth incubated for 24 hrs by MTT assay; type: functional, cell-based; conditions: MCF7, 24 h
How it was run: (§2)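 MTT assay with 24 h exposure of cells to the samples. IC50 is the concentration giving 50% growth inhibition, reported as mean ± S.D. of three independent experiments.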

[6] = Cytotoxicity against human HEK293 cells assessed as inhibition of cell growth incubated for 24 hrs by MTT assay; type: toxicity, cell-based; how it was run: as §2
Staphylococcus aureus [7] = assay: Antibiofilm activity against Methicillin-resistant Staphylococcus aureus assessed as reduction in number of viable cells at 8 times MIC incubated for 24 hrs; type: functional, organism-based
Staphylococcus aureus [8] = assay: Antibiofilm activity against Methicillin-resistant Staphylococcus aureus assessed as reduction in number of viable cells at 16 times MIC incubated for 24 hrs; type: functional, organism-based
Staphylococcus aureus [9] = assay: Antibiofilm activity against Methicillin-resistant Staphylococcus aureus assessed as reduction in number of viable cells at 3 times MIC incubated for 24 hrs; type: functional, organism-based
How it was run: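 Biofilm eradication: mid-log MRSA at 2 × 10^6 CFU mL-1 grown 48 h to form biofilms, then washed with PBS. Biofilms exposed to compound at MIC, 2× or 3× MIC for 24 h; medium-only control. Biofilms dispersed with trypsin–EDTA, serial 10-fold dilutions plated, colonies counted after 24 h, expressed as log10 CFU mL-1.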

Escherichia coli [10] = assay: Antibiofilm activity against Escherichia coli assessed as reduction in number of viable cells at 2 times MIC incubated for 24 hrs; type: functional, organism-based
How it was run: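 E. coli was grown to mid-log phase and adjusted to 2 × 10^6 CFU mL−1. Biofilms were grown for 48 h, then the spent medium was removed and loose cells were washed off with PBS. Compound was added at MIC, 2× MIC or 4× MIC for 24 h, with a sterile-medium control. Biofilms were dispersed with trypsin–EDTA, 10-fold dilutions were plated, and colonies were counted after 24 h as log10 CFU mL−1.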

Escherichia coli [11] = assay: Antibiofilm activity against Escherichia coli assessed as reduction in number of viable cells at 8 times MIC incubated for 24 hrs; type: functional, organism-based
Staphylococcus aureus [12] = assay: Antibacterial activity against methicillin-resistant Staphylococcus aureus assessed as reduction in viable bacterial count at 2 to 4 times MIC measured after 18 hrs; type: functional, organism-based
Staphylococcus aureus [13] = assay: Antibacterial activity against methicillin-resistant Staphylococcus aureus assessed as increase in number of bacteria at 3 times MIC measured up to 5 hrs; type: functional, organism-based
How it was run: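 Cells washed three times in sterile saline by centrifugation, moved to fresh TSB at 37 °C. Viable counts plated on TSB agar at 2–17 h. PCE = t − c, the time for a 1-log rise in treated versus control. Run twice.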

[14] = Plasma protein binding in dog assessed as unbound fraction measured after 4 hrs by rapid equilibrium dialysis based LC-MS/MS analysis; type: ADME, cell-free, Canis lupus familiaris
How it was run: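 Rapid equilibrium dialysis of dog plasma against PBS pH 7.4 across an 8000 MWCO membrane. A 10 mM stock was diluted 1:50 with water and added to the plasma side, with sarolaner as control. Plates were shaken for 4 h at 37 °C. Proteins were precipitated with ACN and both chambers quantified by LC-MS/MS. % free = buffer/plasma concentration × 100; % bound = 100 − % free. n = 4.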

Cell membrane [15] = assay: Induction of cell membrane permeabilization in methicillin-resistant Staphylococcus aureus assessed as increase in fluorescence intensity at 3 times MIC incubated for 8 hrs by PI staining based confocal laser scanning microscopic analysis; type: subcellular
How it was run: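 Log-phase MRSA washed in PBS (10 mM, pH 7.2) and resuspended at 2 × 10^6 CFU mL-1 (OD600 0.2–0.4). Treated at 3× MIC for 8 h at 37 °C, PBS control. Stained with SYTO 9/propidium iodide 30 min in the dark, imaged by confocal laser scanning microscopy. Duplicate.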

Cell membrane [16] = assay: Induction of cell membrane permeabilization in Escherichia coli assessed as increase in fluorescence intensity at 3 times MIC incubated for 8 hrs by PI staining based confocal laser scanning microscopic analysis; type: subcellular
How it was run: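 Log-phase E. coli was washed and resuspended in PBS (10 mM, pH 7.2) at 2 × 10^6 CFU mL−1 (OD600 0.2–0.4). Cells were treated with 3× MIC for 8 h at 37 °C, with a PBS control, then stained with SYTO 9 and PI for 30 min in the dark and imaged by confocal microscopy. Run in duplicate.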

Cell membrane [17] = assay: Induction of cell membrane integrity in Escherichia coli assessed as increase in K+ efflux at 3 times MIC by absorption spectrophotometric analysis; type: subcellular
How it was run: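 Mid-log E. coli (6 h culture) was suspended to about 2 × 10^6 CFU mL−1 in 10 mM HEPES pH 7.3 plus 5 mM glucose (1:1). Cells were incubated with 3× MIC at 37 °C for various times, with a PBS control. Supernatant K+ was measured by atomic absorption spectrophotometry. Run in duplicate.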

Staphylococcus aureus [18] = assay: Antibacterial activity against methicillin-resistant Staphylococcus aureus infected in Kunming mouse corneal infection model assessed as reduction in viable bacterial count at 6 mg/ml, TOP administered 3 times daily for 1 week; type: functional, organism-based; conditions: time 1.0 weeks
How it was run: (§3)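 Corneal infection model: male and female Kunming mice (~20 g) immunosuppressed with daily i.p. cyclophosphamide for 3 days. Anesthetized with i.p. avertin (400 mg kg-1), corneas abraded and given 20 μL MRSA (6 × 10^7 CFU mL-1). From 24 h post-infection, treated by topical smear three times daily for one week. Controls: 5% glucose and 5% vancomycin. Six mice per group. Corneal viable counts measured.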

Staphylococcus aureus [19] = assay: Antibacterial activity against methicillin-resistant Staphylococcus aureus infected in Kunming mouse corneal infection model assessed as reduction in viable bacterial count at 3 mg/ml, TOP administered 3 times daily for 1 week; type: functional, organism-based; conditions: time 1.0 weeks; how it was run: as §3

Which MIC (Staphylococcus aureus [1]) does the source give for `CC(C)(C)c1ccc(CCNc2nc3ccccc3nc2N)cc1` here?
Its MIC is 8 µg/mL (≈ 25 µM).

And the MIC (Enterococcus)?
Its MIC is over 128 µg/mL.

And the Activity (Staphylococcus aureus [2])?
Its Activity is “Active”.

And the Activity (Staphylococcus aureus [3])?
The Activity was “inactive”.

What about the Activity (Escherichia coli [4]) of the same compound?
The Activity was “inactive”.

And the Activity (Escherichia coli [5])?
The Activity was “Active”.

What about the IC50 (MCF7) of the same compound?
Its IC50 is 72.5 µg/mL (≈ 226 µM).

What about the IC50 at 24 h [6] of the same compound?
The IC50 at 24 h was 129 µg/mL (≈ 403 µM).

And the Activity (Staphylococcus aureus [7])?
Its Activity is “Active”.

What about the Activity (Staphylococcus aureus [8]) of the same compound?
Its Activity is “Active”.

What about the Activity (Staphylococcus aureus [9]) of the same compound?
Its Activity is “Active”.

And the Activity (Escherichia coli [10])?
Its Activity is “Active”.

What about the Activity (Escherichia coli [11]) of the same compound?
The Activity was “Active”.

What about the Activity (Staphylococcus aureus [12]) of the same compound?
The Activity was “Active”.

What about the Activity (Staphylococcus aureus [13]) of the same compound?
The Activity was “Active”.

What about the fraction unbound at 4 h [14] of the same compound?
The fraction unbound at 4 h was 0.0731.

And the Activity (Cell membrane [15])?
Its Activity is “inactive”.

What about the Activity (Cell membrane [16]) of the same compound?
The Activity was “inactive”.

And the Activity (Cell membrane [17])?
The Activity was “Active”.

What about the Activity (Staphylococcus aureus [18]) of the same compound?
Its Activity is “Active”.

And the Activity (Staphylococcus aureus [19])?
Its Activity is “inactive”.
